Hits are enriched below; roughly 3% of the tested compounds scored in any of these assays.
NPR1 activator – GC-A (human) enzyme activation; P16066; HEK293 GC-A cells, cGMP TR-FRET, EC30 ANP; 0% at EC30 ANP, 100% saturating ANP; activation, % at 10 µM; 0.14% of 370,000 active; in the data active means activation above about 40%
GRIN3A LBD mod – NR3A (human) ligand-binding domain modulation | NR3A LBD differential scanning fluorimetry, Tm shift; 0% = protein alone, 100% = glycine-bound protein | Tm shift relative to glycine control, % at 25 µM | 2.5% of 340,000 active | AID 1259313;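 active means melting temperature shift of at least 10% of the positive control shift, at one fixed dose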
aDG glyco act – alpha-DG glycosylation activation | Pro5-aDG cells, alpha-DG glycosylation AlphaScreen (IIH6); 0% Pro5, 100% B10-LARGE cell signal | activation, % at 10 µM | 0.22% of 360,000 active | AID 624168;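 active means activation of at least 8% versus controls, or a plate z-score of at least 8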;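 further: Pro5 are CHO cells carrying HIG-tagged alpha-DG that lacks glycosylation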
GC-B act – GC-B (human) receptor activation | P20594 | HEK293-GC-B cells, CNP EC30, cGMP TR-FRET; 0% at EC30 CNP, 100% saturating CNP | activation, % at 10 µM | 0.11% of 370,000 active | AID 1920062;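 active means activation at 10 µM reaching about 35% in either raw or pattern-adjusted values, limit read from the data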
JMJD2C inh – human JMJD2C demethylase inhibition | Q9H3R0 | GST-JMJD2C(1-420) H3K9me3 demethylation, DELFIA europium | inhibition, % at 2.35 µM | 0.069% of 330,000 active | AID 2099;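 active means more than half of a compound's replicate wells show inhibition beyond 50%, single wells judged on their own value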;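 further: signal counts dimethyl H3K9 product captured on neutravidin plate; 0% = median of DMSO wells and 100% = 0.3 times that DMSO median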
Target sequence (Q9H3R0 1-420 limits assumed): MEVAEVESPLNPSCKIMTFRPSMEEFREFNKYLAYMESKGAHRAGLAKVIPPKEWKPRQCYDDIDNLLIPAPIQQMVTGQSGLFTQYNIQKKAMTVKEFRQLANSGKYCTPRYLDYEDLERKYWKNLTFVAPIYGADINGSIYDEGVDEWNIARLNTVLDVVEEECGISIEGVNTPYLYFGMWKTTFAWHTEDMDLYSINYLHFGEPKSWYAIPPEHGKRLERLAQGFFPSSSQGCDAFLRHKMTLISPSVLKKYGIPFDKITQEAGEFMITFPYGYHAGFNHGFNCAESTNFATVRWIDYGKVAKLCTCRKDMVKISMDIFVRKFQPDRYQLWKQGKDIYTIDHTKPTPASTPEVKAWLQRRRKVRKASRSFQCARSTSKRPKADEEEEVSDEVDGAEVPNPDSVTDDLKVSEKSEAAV
Hep lipid drop – hepatic lipid droplet formation modulation | AML12 mouse hepatocytes, oleate lipid droplets, BODIPY imaging | 0.4% of 240,000 active | inhibition, % at 6.5 µM;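 active means lipid droplet intensity inhibited by at least 50%, with more than 500 cells counted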
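Assay system: AML12 hepatocytes (mouse) / Also added: 100 µM oleic acid challenge / Times: overnight treatment with compound plus oleate / Detection: high-content imaging of BODIPY-stained droplets and DAPI nuclei / Evaluation: % inhibition of lipid droplet signal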
The depositor's hits bear a star; . = no result shown.

SMILES	NPR1 activator	GRIN3A LBD mod	aDG glyco act	GC-B act	JMJD2C inh	Hep lipid drop
O=C(OC12CCCN(C1)/C(=C/c1ccncc1)C2)c1ccco1 (stereo not drawn)	-5	.	.	-7	.	.
CCCCCCCCN1C(=O)[C@H](CC(=O)NCCCN2CCCC2=O)C[C@@]2(C(=O)OC)CCCCC=C12	2	.	0	2	.	.
CCOc1ccccc1NC(=O)c1cccc(NC(=O)C(C)C)c1	-4	-3	1	5	-5	41
c1ccc(-c2nc3c4ccccc4ccn3c2Cc2ccsc2)cc1	.	.	0	.	.	.
COCCNC(=O)CN(c1ccc(OC)c(OC)c1)S(=O)(=O)c1ccc(C)cc1	3	14*	0	0	-5	.
COc1ccc(-c2cc(C(=O)N3CCN(S(=O)(=O)c4ccccc4)CC3)[nH]n2)cc1	2	15*	0	-4	-5	3
COc1cccc(Oc2cn[nH]c2-c2ccc(OC)cc2O)c1	0	22*	1	-2	16	.
CN1CCN(C(=S)c2ccc(Cl)cc2)CC1	4	10*	0	5	5	6
COc1cc(CCc2ccccc2)c(C(=O)O)c(O)c1C/C=C(/C)CCC=C(C)C	2	10*	0	0	.	.
CCOC(=O)N[C@@H](Cc1cccnc1)C(=O)N1CCC[C@H]1C(=O)NC1CCCC1	-1	.	.	-4	.	.
CC(C)c1ccc(NC(=O)Cn2c(=O)oc3ccccc32)cc1	5	0	0	0	-5	12
Clc1ccc(N=c2ssnc2Cl)nc1	6	2	0	13	54*	18
COc1ccc(C(=O)Nc2ccc(S(=O)(=O)N3CCCC3)cc2)cc1[N+](=O)[O-]	-1	41*	0	-12	2	-1
C[C@@H]1ON(C)[C@H]2C[C@H]3c4[nH]c5c(-c6ccccc6F)cccc5c4CCN3C[C@@H]12	0	.	.	-8	.	.
CCCS(=O)(=O)NC(=O)C1(C)CCCN(C(=O)c2cc(-c3cccs3)oc2C)C1 (stereo not drawn)	3	.	0	3	.	.
O=C(c1ccncc1)c1ccc(NC(=O)c2cccs2)cc1	-1	0	0	-3	-4	-64
CN1/C(=C\C(=O)Nc2ccc(Br)cc2)C(C)(C)c2ccccc21	5	19*	0	1	-6	-23
CCCCCCCCN1C(=O)[C@@H](CC(=O)NCCC(C)C)C[C@@]2(C(=O)OC)C1=C[C@H](C(C)C)O[C@@H]2C1CC1	-6	.	.	2	.	.
COC(=O)C[C@@H]1CC[C@H]2[C@@H](COc3ccc(NC(=O)Nc4ccc(C)cc4)cc3C(=O)N2C)O1	4	.	.	4	.	.
Clc1ccc(/C=C\c2nccc3c2[nH]c2ccccc23)cc1	5	20*	1	2	-7	5
C=CCCC1CN(CCCC)S(=O)(=O)c2c(F)cccc2O1 (stereo not drawn)	-4	18*	0	-1	.	.
O=C1OCCC1Sc1nnc(-c2ccc(Cl)cc2Cl)o1 (stereo not drawn)	70*	3	0	2	2	-40
CCC(Oc1ccccc1)C(=O)Nc1ccccc1C(=O)N1CCOCC1 (stereo not drawn)	1	13*	0	2	18	-15
O=C(NCc1ccc(Cl)cc1)O[C@H]1CC[C@@]23CCCN2C(=O)CCC[C@H]3C1	0	.	.	-2	.	.
O=C(Nc1ccc(Cl)cc1)N1CCN(c2ccc3nnc(-c4ccc(F)cc4)n3n2)CC1	-2	27*	1	4	-6	3
SMILES	NPR1 activator	GRIN3A LBD mod	aDG glyco act	GC-B act	JMJD2C inh	Hep lipid drop
Cc1ccc(C2NC(=S)NC3=C2C(=O)CCC3)cc1 (stereo not drawn)	5	0	0	7	1	-13
CCCCNC(=O)C[C@H]1C[C@@]2(C(=O)OC)C(=C[C@H](C(C)C)O[C@@H]2C2CC2)N(Cc2ccco2)C1=O	-3	.	.	-2	.	.
CCc1ccc(N2CC(C(=O)OCC(=O)N(CC)c3c(N)n(Cc4ccccc4)c(=O)[nH]c3=O)CC2=O)cc1 (stereo not drawn)	0	-2	0	-2	.	.
Cc1cc(NC(=S)Nc2ccc(C)c(Cl)c2)n[nH]1	7	-6	0	1	-7	-5
Oc1c(/C=N/Nc2cccc3cccnc23)ccc2ccccc12	-5	32*	0	0	-13	-11
CCc1ccc2[nH]c3nc(N/N=C/c4ccc(O)cc4O)nnc3c2c1	-3	19*	0	2	1	-3
CC1CC(C)(C)NC(=S)N1CCCC(=O)Nc1ccc(Br)cc1 (stereo not drawn)	-4	-1	0	0	-7	-10
CC(C)N1CCCCC(NC(=O)c2ccc(F)c(F)c2)C1=O (stereo not drawn)	2	.	.	1	.	.
CCCCCN(C(=O)CCC(=O)OC(C)C(=O)Nc1cccc(C#N)c1)c1c(N)n(CCCC)c(=O)[nH]c1=O (stereo not drawn)	2	18*	0	1	2	.
CCCCCCc1cc2cc(-c3nnc(-c4ccccc4OC)o3)c(=O)oc2cc1O	3	24*	1	5	4	19
CC(C)CCN(C(=O)C1=COCCO1)c1c(N)n(Cc2ccccc2)c(=O)[nH]c1=O	2	-1	0	9	75*	.
CCOc1ccc(NC(=O)C(C)Oc2ccccc2C(=O)Nc2ccc(C)c(Cl)c2)cc1 (stereo not drawn)	2	26*	0	-4	-10	.
N#CC1=C(N)Oc2n[nH]c(-c3ccncc3)c2C1c1ccsc1 (stereo not drawn)	0	0	0	0	17	13
O=C(c1cnn2c(C(F)(F)F)cc(-c3ccco3)nc12)N1CCCCCC1	2	11*	0	3	-6	.
Cc1cc(=O)[nH]c(SCC(=O)Nc2cccc(C)c2C)n1	-1	.	.	1	.	.
Cc1ccc(N)c([N+](=O)[O-])c1	-2	2	0	-6	0	.
O=c1[nH]c(-c2ccc(O)cc2)nc2scc(-c3cccs3)c12	-2	19*	0	-1	7	24
COc1ccc(OC)c(N(C)S(=O)(=O)c2cc3c(cc2C)NC(=O)CO3)c1	-2	2	0	8	12	-20
CNC(=S)NCC(O)c1ccc([N+](=O)[O-])cc1 (stereo not drawn)	-1	1	1	4	-3	-17
Cc1ccnc(NC(=O)CCC2COc3ccccc3O2)c1 (stereo not drawn)	1	0	0	-2	-13	1
Cc1ccc(NC(=O)C2SC(=Nc3ccccc3)C(C(=O)Nc3ccc(Cl)cc3)=C2N)cc1 (stereo not drawn)	.	17*	0	.	.	-6
O=C(CSc1nnc(-c2cccnc2)n1Cc1ccco1)Nc1cc(Cl)ccc1F	-6	.	.	-13	.	.
CCCCCCC12Cc3cc(OC)c(OC)cc3C(O1)C1=C(O2)C(C)(C)CCC1=O (stereo not drawn)	-2	.	.	1	.	.
